According to ChEMBL document CHEMBL1151922, “Structure-activity relationships of 3,5-disubstituted benzamides as glucokinase activators with potent in vivo efficacy” (Bioorg Med Chem, 2009):
Values belong to the molecule of their own block, whether it stands above or below them. Calls of active or inactive are those of the source. No cut-off for these calls is given here.

What was measured:
[1] = target: T1, Hexokinase-4 (Homo sapiens, UniProt P35557); assay: Activation of flag-tagged human recombinant liver glucokinase expressed in Escherichia coli by glucose-6-phosphate dehydrogenase coupled continuous spectrophotometric assay in presence of 2.5 mM glucose
T1 sequence (P35557 whole entry): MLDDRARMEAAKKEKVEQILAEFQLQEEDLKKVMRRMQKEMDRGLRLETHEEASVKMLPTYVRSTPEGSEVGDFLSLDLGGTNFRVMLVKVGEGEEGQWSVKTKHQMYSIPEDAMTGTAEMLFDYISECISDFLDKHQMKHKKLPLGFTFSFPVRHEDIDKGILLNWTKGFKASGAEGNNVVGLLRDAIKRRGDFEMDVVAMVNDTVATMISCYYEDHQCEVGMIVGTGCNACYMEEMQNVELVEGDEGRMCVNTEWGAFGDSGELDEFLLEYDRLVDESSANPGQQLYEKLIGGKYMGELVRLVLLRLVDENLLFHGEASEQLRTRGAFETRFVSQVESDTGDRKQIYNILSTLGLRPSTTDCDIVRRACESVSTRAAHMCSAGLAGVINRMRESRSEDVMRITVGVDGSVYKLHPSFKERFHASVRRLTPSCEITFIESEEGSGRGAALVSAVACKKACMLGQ

[2] = target: T1, Hexokinase-4; assay: Activation of flag-tagged human recombinant liver glucokinase expressed in Escherichia coli by glucose-6-phosphate dehydrogenase coupled continuous spectrophotometric assay in presence of 10 mM glucose
[3] = Octanol-water distribution coefficient, log D at pH 7.4 by HPLC-MS analysis
[4] = test system: Mus musculus; assay: Glucose lowering effect in normal-fed ICR mouse assessed as decrease in blood glucose AUC level at 10 mg/kg, po; assay type: functional, organism-based; design: dose 10 mg/kg
Summary of the method: (§1)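 Male ICR mice aged ten to eleven weeks, fed ad libitum, given a single oral dose suspended in 0.5% methylcellulose; vehicle alone served as control. Blood glucose was measured immediately before dosing and at 0.5, 1, 1.5, 2, 3 and 4 h afterwards.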

[5] = test system: Mus musculus; assay: Glucose lowering effect in normal-fed ICR mouse assessed as decrease in blood glucose AUC level at 3 mg/kg, po; assay type: functional, organism-based; design: dose 3 mg/kg; summary of the method: as §1
[6] = Solubility in water at pH 7.4 by HPLC-UV method
[7] = Plasma clearance in Sprague-Dawley rat at 1 mg/kg, iv; assay type: ADME, organism-based; design: dose 1 mg/kg, route intravenous
[8] = test system: Mus musculus; assay: Glucose lowering effect in KKAy mouse assessed as decrease in blood glucose level at 10 mg/kg, po; assay type: functional, organism-based; design: dose 10 mg/kg
Summary of the method: (§2)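 Male KKAy mice aged nine weeks, fasted 4 h beforehand, given a single oral dose in 0.5% methylcellulose vehicle, with a vehicle-only control group. Blood glucose was read just before dosing and at 0.5, 1, 2 and 4 h afterwards.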

[9] = Cmax in Sprague-Dawley rat at 3 mg/kg, po; assay type: ADME, organism-based; design: dose 3 mg/kg, route oral; details: in vivo
[10] = Oral bioavailability in Beagle dog at 1 mg/kg; assay type: ADME, organism-based, Canis lupus familiaris; details: in vivo
[11] = Volume of distribution at steady state in Sprague-Dawley rat at 1 mg/kg, iv; assay type: ADME, organism-based; design: dose 1 mg/kg, route intravenous; details: in vivo, read-out: Vdss
[12] = Volume of distribution at steady state in Beagle dog at 0.3 mg/kg, iv; assay type: ADME, organism-based, Canis lupus familiaris; design: dose 0.3 mg/kg, route intravenous; details: in vivo, read-out: Vdss
[13] = AUC (0 to infinity) in Beagle dog at 1 mg/kg, po; assay type: ADME, organism-based, Canis lupus familiaris; design: dose 1 mg/kg, route oral, time infinity; details: plasma
[14] = Half life in Beagle dog at 0.3 mg/kg, iv; assay type: ADME, organism-based, Canis lupus familiaris; design: dose 0.3 mg/kg, route intravenous; details: in vivo
[15] = test system: Mus musculus; assay: Glucose lowering effect in high-fat diet mouse assessed as decrease in blood glucose level at 10 mg/kg, po; assay type: functional, organism-based; design: dose 10 mg/kg
Summary of the method: (§3)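 Male high-fat-diet mice aged forty-one weeks, fed freely, dosed orally in 0.5% methylcellulose vehicle against a vehicle-only group. Blood glucose was sampled just before dosing and at 1, 2, 4 and 6 h after.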

[16] = test system: Mus musculus; assay: Glucose lowering effect in KKAy mouse assessed as decrease in blood glucose AUC level at 30 mg/kg, po; assay type: functional, organism-based; design: dose 30 mg/kg; summary of the method: as §2
[17] = Half life in Sprague-Dawley rat at 1 mg/kg, iv; assay type: ADME, organism-based; design: dose 1 mg/kg, route intravenous; details: in vivo
[18] = test system: Mus musculus; assay: Glucose lowering effect in high-fat diet mouse assessed as decrease in blood glucose AUC level at 10 mg/kg, po; assay type: functional, organism-based; design: dose 10 mg/kg; summary of the method: as §3
[19] = Tmax in Sprague-Dawley rat at 3 mg/kg, po; assay type: ADME, organism-based; design: dose 3 mg/kg, route oral; details: in vivo
[20] = AUC (0 to infinity) in Sprague-Dawley rat at 1 mg/kg, iv; assay type: ADME, organism-based; design: time infinity, dose 1 mg/kg, route intravenous; details: plasma
[21] = AUC (0 to infinity) in Sprague-Dawley rat at 3 mg/kg, po; assay type: ADME, organism-based; design: dose 3 mg/kg, route oral, time infinity; details: plasma
[22] = test system: Mus musculus; assay: Glucose lowering effect in KKAy mouse assessed as decrease in blood glucose AUC level at 10 mg/kg, po; assay type: functional, organism-based; design: dose 10 mg/kg; summary of the method: as §2
[23] = Plasma clearance in Beagle dog at 0.3 mg/kg, iv; assay type: ADME, organism-based, Canis lupus familiaris; design: dose 0.3 mg/kg, route intravenous
[24] = test system: Mus musculus; assay: Glucose lowering effect in KKAy mouse assessed as decrease in blood glucose level at 30 mg/kg, po; assay type: functional, organism-based; design: dose 30 mg/kg; summary of the method: as §2
[25] = AUC (0 to infinity) in Beagle dog at 0.3 mg/kg, iv; assay type: ADME, organism-based, Canis lupus familiaris; design: time infinity, dose 0.3 mg/kg, route intravenous; details: plasma
[26] = Tmax in Beagle dog at 1 mg/kg, po; assay type: ADME, organism-based, Canis lupus familiaris; design: dose 1 mg/kg, route oral; details: in vivo
[27] = Oral bioavailability in Sprague-Dawley rat at 3 mg/kg; assay type: ADME, organism-based; details: in vivo
[28] = Cmax in Beagle dog at 1 mg/kg, po; assay type: ADME, organism-based, Canis lupus familiaris; design: dose 1 mg/kg, route oral; details: in vivo
[29] = test system: Mus musculus; assay: Glucose lowering effect in high-fat diet mouse assessed as decrease in blood glucose AUC level at 3 mg/kg, po; assay type: functional, organism-based; design: dose 3 mg/kg; summary of the method: as §3
[30] = test system: Mus musculus; assay: Glucose lowering effect in high-fat diet mouse assessed as decrease in blood glucose level at 3 mg/kg, po; assay type: functional, organism-based; design: dose 3 mg/kg; summary of the method: as §3

Structure (SMILES): CS(=O)(=O)c1ccc(Oc2cc(O[C@@H]3CCC[C@H]3O)cc(C(=O)Nc3nccs3)c2)cc1
EC50 [1]: 3700 nM
EC50 [2]: 1600 nM

Structure (SMILES): CC(C)Oc1cc(Oc2ccc(S(C)(=O)=O)cc2)cc(C(=O)Nc2nccs2)c1
EC50 [1]: 170 nM
logD [3]: > 5
EC50 [2]: 60 nM

Structure (SMILES): CS(=O)(=O)c1ccc(Oc2cc(O[C@@H]3CCC[C@@H]3O)cc(C(=O)Nc3nccs3)c2)cc1
EC50 [1]: 3400 nM
EC50 [2]: 1200 nM

Structure (SMILES): CS(=O)(=O)c1ccc(Oc2cc(O[C@H]3CCC[C@@H]3O)cc(C(=O)Nc3nccs3)c2)cc1 (stereo in doubt)
EC50 [1]: 280 nM
EC50 [2]: 170 nM

Structure (SMILES): CS(=O)(=O)c1ccc(Oc2cc(OC3CCCC3)cc(C(=O)Nc3nccs3)c2)cc1
EC50 [1]: 490 nM
logD [3]: > 5
EC50 [2]: 240 nM

Structure (SMILES): Cn1cnnc1Sc1ccc(N)c(C(=O)Nc2nccs2)c1
EC50 [1]: 420 nM
EC50 [2]: 140 nM

Structure (SMILES): CS(=O)(=O)c1ccc(Oc2cc(OC3CCOCC3)cc(C(=O)Nc3nccs3)c2)cc1
EC50 [1]: 460 nM
logD [3]: 4.1
EC50 [2]: 120 nM

Structure (SMILES): Cc1csc(NC(=O)c2cc(Oc3ccc(S(C)(=O)=O)cc3)cc(OC(C)C(=O)O)c2)n1 (racemic)
EC50 [1]: 30000 nM
EC50 [2]: 7400 nM

Structure (SMILES): CS(=O)(=O)c1ccc(Oc2cc(O[C@H]3CCOC3)cc(C(=O)Nc3nccs3)c2)cc1
EC50 [1]: 190 nM
EC50 [2]: 50 nM

Structure (SMILES): CS(=O)(=O)c1ccc(Oc2cc(O[C@H]3CCC[C@H]3O)cc(C(=O)Nc3nccs3)c2)cc1
EC50 [1]: 260 nM
EC50 [2]: 110 nM

Structure (SMILES): CS(=O)(=O)c1ccc(Oc2cc(O[C@@H]3CCOC3)cc(C(=O)Nc3nccs3)c2)cc1
EC50 [1]: 1800 nM
EC50 [2]: 300 nM

Structure (SMILES): COCC(COC)Oc1cc(Oc2ccc(S(C)(=O)=O)cc2)cc(C(=O)Nc2nccs2)c1
EC50 [1]: 610 nM
logD [3]: > 4
EC50 [2]: 120 nM

Structure (SMILES): CC(CCO)Oc1cc(Oc2ccc(S(C)(=O)=O)cc2)cc(C(=O)Nc2nccs2)c1 (racemic)
EC50 [1]: 150 nM
logD [3]: 3.4
EC50 [2]: 60 nM

Structure (SMILES): CS(=O)(=O)c1ccc(Oc2cc(O[C@H]3CCC[C@H]3O)cc(C(=O)Nc3nccs3)c2)cc1 (racemic)
EC50 [1]: 460 nM
logD [3]: 3.4
EC50 [2]: 120 nM

Structure (SMILES): CS(=O)(=O)c1ccc(Oc2cc(OC3CCOC3)cc(C(=O)Nc3nccs3)c2)cc1 (racemic)
logD [3]: 4.2

Structure (SMILES): CC(CO)Cc1cc(Oc2ccc(S(C)(=O)=O)cc2)cc(C(=O)Nc2nccs2)c1 (racemic)
EC50 [1]: 750 nM
logD [3]: 3.4
EC50 [2]: 250 nM

Structure (SMILES): CS(=O)(=O)c1ccc(Oc2cc(O[C@H]3CCC[C@@H]3O)cc(C(=O)Nc3nccs3)c2)cc1 (stereo in doubt; 6j)
EC50 [1]: 160 nM
EC50 [2]: 90 nM

Structure (SMILES): C[C@@H](CO)Oc1cc(Oc2ccc(S(C)(=O)=O)cc2)cc(C(=O)Nc2nccs2)c1
clearance [7]: 3.9 mL/min/kg
Activity [8]: Active
Cmax [9]: 3400 nM
bioavailability [10]: 57%
Vd [11]: 0.19 L/kg
Vd [12]: 1.56 L/kg
AUC(0-inf) [13]: 4.6 µM·h
half-life [14]: 5.4 h
Activity [15]: Active
Activity [16]: Active
half-life [17]: 1.3 h
Activity [18]: Active
Tmax [19]: 0.3 h
AUC(0-inf) [20]: 10 µM·h
AUC(0-inf) [21]: 12 µM·h
Activity [22]: Active
Activity [4]: Active
Activity [5]: Active
clearance [23]: 4.6 mL/min/kg
Activity [24]: Active
AUC(0-inf) [25]: 2.4 µM·h
Tmax [26]: 1.2 h
bioavailability [27]: 33%
Cmax [28]: 800 nM
Activity [29]: Active
Activity [30]: Active

Structure (SMILES): CCC(COC)Oc1cc(Oc2ccc(S(C)(=O)=O)cc2)cc(C(=O)Nc2nccs2)c1 (racemic)
EC50 [1]: 190 nM
logD [3]: > 5
EC50 [2]: 60 nM

Second part, led by results:

EC50 [1]: 360 nM
logD [3]: > 4
EC50 [2]: 200 nM
Structure (SMILES): CC(C)C(CO)Oc1cc(Oc2ccc(S(C)(=O)=O)cc2)cc(C(=O)Nc2nccs2)c1 (racemic)

logD [3]: > 5
solubility [6]: < 0.1 µg/mL
Structure (SMILES): Cc1csc(NC(=O)c2cc(Oc3ccc(S(C)(=O)=O)cc3)cc(OC(C)C)c2)n1
Activity [4]: inactive
Activity [5]: inactive

EC50 [1]: 12000 nM
EC50 [2]: 2600 nM
Structure (SMILES): CC(CN(C)C)Oc1cc(Oc2ccc(S(C)(=O)=O)cc2)cc(C(=O)Nc2nccs2)c1 (racemic)

EC50 [1]: 1500 nM
logD [3]: 1.1
EC50 [2]: 210 nM
Structure (SMILES): CC(CN)Oc1cc(Oc2ccc(S(C)(=O)=O)cc2)cc(C(=O)Nc2nccs2)c1 (racemic)

EC50 [1]: 190 nM
logD [3]: 4
EC50 [2]: 70 nM
Structure (SMILES): COCC(C)Oc1cc(Oc2ccc(S(C)(=O)=O)cc2)cc(C(=O)Nc2nccs2)c1 (racemic)

EC50 [1]: 780 nM
logD [3]: 2.4
EC50 [2]: 200 nM
Structure (SMILES): CS(=O)(=O)c1ccc(Oc2cc(OCCO)cc(C(=O)Nc3nccs3)c2)cc1

EC50 [1]: 790 nM
logD [3]: > 4
EC50 [2]: 240 nM
Structure (SMILES): CS(=O)(=O)c1ccc(Oc2cc(OC(CO)C(F)(F)F)cc(C(=O)Nc3nccs3)c2)cc1 (racemic)

EC50 [1]: 18000 nM
EC50 [2]: 4200 nM
Structure (SMILES): CS(=O)(=O)c1ccc(Oc2cc(OC3CCNC3)cc(C(=O)Nc3nccs3)c2)cc1 (racemic)

EC50 [1]: 24000 nM
EC50 [2]: 7300 nM
Structure (SMILES): CN1CCC(Oc2cc(Oc3ccc(S(C)(=O)=O)cc3)cc(C(=O)Nc3nccs3)c2)C1 (racemic)
